The results in this text go back to ChEMBL document CHEMBL1140166, “Discovery of 1,4-substituted piperidines as potent and selective inhibitors of T-type calcium channels” (J Med Chem, 2008).

Molecules are shown by their SMILES.

Data set [1] can be described thus: Dissociation constant, pKa of the compound. In kind it is physicochemical. In a few lines:
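pKa was measured by potentiometric titration; calculated pKa values were also given from a pKa database.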

Data set [2] can be described thus: Bioavailability in Wistar albino rat. Format: ADME, organism-based. The conditions noted are these: in vivo.
A short description of data set [3]: Half life in rhesus monkey at 1 mg/kg, iv. Further details: dose 1 mg/kg, route intravenous. Format: ADME, organism-based, Macaca mulatta. The conditions noted are these: in vivo.
The nature of data set [4]: AUC in Sprague-Dawley rat at 0.3 mg/kg, po. Format: ADME, organism-based. Details: dose 0.3 mg/kg, route oral. Particulars: plasma.
The nature of data set [5]: AUC in Beagle dog at 3 mg/kg, po. Format: ADME, organism-based, Canis lupus familiaris. Further details: dose 3 mg/kg, route oral. Particulars: plasma.
Data set [6] can be described thus: Cmax in Beagle dog at 3 mg/kg, po. Format: ADME, organism-based, Canis lupus familiaris. Details: dose 3 mg/kg, route oral. Particulars: in vivo.
Data set [7] is described as follows: Half life in Sprague-Dawley rat at 2 mg/kg, iv. Format: ADME, organism-based. Details: dose 2 mg/kg, route intravenous. Particulars: in vivo.
A short description of data set [8]: Ratio of drug level from cerebrospinal fluid to plasma in rat at 10 mg/kg, po after 9 hrs. In kind it is ADME, organism-based, CSF/Plasma. Further details: dose 10 mg/kg, route oral. An outline of the steps:
(§1)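 Rats given a single oral 10 mpk dose; brain, plasma and CSF levels measured; brain/plasma and CSF/plasma concentration ratios taken at 9 h after oral dosing.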

Data set [9] in a line: Cmax in Sprague-Dawley rat at 1 mg/kg, po. In kind it is ADME, organism-based. Details: dose 1 mg/kg, route oral. The conditions noted are these: in vivo.
Data set [10] can be described thus: Oral bioavailability in rhesus monkey at 3 mg/kg. Format: ADME, organism-based, Macaca mulatta. The conditions noted are these: in vivo.
Data set [11] in a line: Plasma clearance in Sprague-Dawley rat at 2 mg/kg, iv. Format: ADME, organism-based. Details: dose 2 mg/kg, route intravenous.
Data set [12] can be described thus: AUC in Sprague-Dawley rat at 10 mg/kg, po. Format: ADME, organism-based. Details: dose 10 mg/kg, route oral. The conditions noted are these: plasma.
A short description of data set [13]: Ratio of drug level from brain to plasma in rat at 10 mg/kg, po after 9 hrs. In kind it is ADME, organism-based. Further details: dose 10 mg/kg, route oral. In a few lines:
as §1

Data set [14] is described as follows: Half life in Beagle dog at 1 mg/kg, iv. Particulars: in vivo. In kind it is ADME, organism-based, Canis lupus familiaris. Further details: dose 1 mg/kg, route intravenous.
The nature of data set [15]: Plasma clearance in rhesus monkey at 1 mg/kg, iv. Details: dose 1 mg/kg, route intravenous. In kind it is ADME, organism-based, Macaca mulatta.
Data set [16] in a line: Cmax in Sprague-Dawley rat at 10 mg/kg, po. Format: ADME, organism-based. Further details: dose 10 mg/kg, route oral. Particulars: in vivo.
Data set [17] in a line: AUC in Sprague-Dawley rat at 1 mg/kg, po. Format: ADME, organism-based. Further details: dose 1 mg/kg, route oral. Particulars: plasma.
Data set [18] in a line: Oral bioavailability in Sprague-Dawley rat at 10 mg/kg. Format: ADME, organism-based. The conditions noted are these: in vivo.
Data set [19] is described as follows: Oral bioavailability in Beagle dog at 3 mg/kg. Format: ADME, organism-based, Canis lupus familiaris. Particulars: in vivo.
A short description of data set [20]: Plasma clearance in Beagle dog at 1 mg/kg, iv. Format: ADME, organism-based, Canis lupus familiaris. Details: dose 1 mg/kg, route intravenous.
Data set [21] can be described thus: AUC in rhesus monkey at 3 mg/kg, po. Format: ADME, organism-based, Macaca mulatta. Further details: dose 3 mg/kg, route oral. Particulars: plasma.
Data set [22] is described as follows: Cmax in rhesus monkey at 3 mg/kg, po. Format: ADME, organism-based, Macaca mulatta. Details: dose 3 mg/kg, route oral. Particulars: in vivo.

Take `CC(C)(C)CCN1CCC(CNC(=O)c2cc(Cl)cc(Cl)c2)CC1`: in [1], the pKa – broadly, the negative logarithm of the acid dissociation constant – came out at 8.7. Also, in [2], the bioavailability – broadly, dose-corrected exposure relative to a reference, in per cent – turned out to be 100%.

For the compound `CC1(C)C[C@@H](CN2CCC(F)(CNC(=O)c3cc(Cl)cc(Cl)c3)CC2)CCO1`, the pKa in [1] came to 7.9.

In [1], `CC(C)(C)C(=O)CN1CCC(CNC(=O)c2cc(Cl)cc(Cl)c2)CC1` had a pKa of 8.

Compound `CC(C)(C)NC(=O)CN1CCC(CNC(=O)c2cc(Cl)cc(Cl)c2)CC1` displayed a pKa in data set [1] of 7.6.

On to `CC(C)(C)CCN1CC[C@H](CNC(=O)c2cc(Cl)cc(Cl)c2)[C@H](F)C1`, for which the results for the half-life in [3], in data set [7] and in data set [14] were 4.6 h, 4.9 h and 10.8 h, respectively. Moreover, the AUC (in general, the area under the concentration-time curve, a measure of exposure) in data set [4] was determined as 10 nM·h; in [5] it was 9500 nM·h; in data set [12], 3100 nM·h; in data set [17], 190 nM·h; in data set [21], 2400 nM·h. Further, the Cmax – broadly, the highest concentration seen after dosing – in data set [6] was 1.18 µM; in [9], 0.033 µM; in data set [16], 0.432 µM; in data set [22] it was 0.184 µM. Moreover, the Kp (usually the ratio of the level in a tissue or fluid to that in plasma or blood) at 9 h in data set [8] was found to be 0.14; in [13], 9. Further, the bioavailability in [10] came to 18%; in [18] it was 30%; in data set [19], 67%. For the same compound, the clearance (as a rule, the rate of elimination divided by the concentration) in data set [11] was 2.46 L/h/kg; in data set [15] it was 0.576 L/h/kg; in [20], 0.546 L/h/kg. The compound also yielded a pKa in [1] of 7.9.

As for `CC(C)(C)C(O)CN1CCC(CNC(=O)c2cc(Cl)cc(Cl)c2)CC1` (stereo not drawn), the pKa in [1] is 9.2.

`CC(C)(C)CCN1CC[C@@H](CNC(=O)c2cc(Cl)cc(Cl)c2)[C@H](F)C1` (relative stereo) yielded a pKa in [1] of 6.7.
